Hck Nef HTS: human Hck-Nef kinase inhibition; 220,000 tested, 0.68% active; Recombinant Hck-YEEI plus Nef, Z-Lyte FRET kinase assay; P08631; inhibition, % at 20 µM;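 active = Hck-Nef kinase inhibition above about 50%, limit read from the data; inactive = inhibition below that limit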;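 also: 0% = DMSO with Hck plus Nef and 100% = Hck alone without Nef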
Target sequence (P08631 whole entry, looked up): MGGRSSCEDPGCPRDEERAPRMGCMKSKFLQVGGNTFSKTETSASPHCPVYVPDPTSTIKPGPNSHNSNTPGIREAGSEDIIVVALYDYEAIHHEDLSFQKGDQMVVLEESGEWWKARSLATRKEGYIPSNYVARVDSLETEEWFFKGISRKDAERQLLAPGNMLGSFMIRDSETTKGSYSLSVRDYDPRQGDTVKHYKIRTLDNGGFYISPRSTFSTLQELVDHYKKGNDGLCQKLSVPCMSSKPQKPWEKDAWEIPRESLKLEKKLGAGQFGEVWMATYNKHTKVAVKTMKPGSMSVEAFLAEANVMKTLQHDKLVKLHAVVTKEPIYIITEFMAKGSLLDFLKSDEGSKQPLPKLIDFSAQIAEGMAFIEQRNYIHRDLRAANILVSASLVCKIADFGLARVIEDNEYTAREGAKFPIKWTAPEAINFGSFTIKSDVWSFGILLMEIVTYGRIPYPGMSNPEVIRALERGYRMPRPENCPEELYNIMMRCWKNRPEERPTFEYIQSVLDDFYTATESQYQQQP
RAM network inh: inhibitors of the yeast RAM network. S. cerevisiae dse1pr::URA3 reporter, 5-FOA growth OD615, 2 d; analog-sensitive cbk1-as2 kinase mutant strain. inhibition, % at 50 µM. 190,000 tested, 1.8% active. AID 868;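 active = inhibition above a set limit, 3 SD over mean compound inhibition, cut at about 8.4% in these data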;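 also: 0% = DMSO-only wells with no growth and 100% = 10 µM 1-NA-PP1 full growth; inhibition rescues growth on 5-FOA so higher OD means more RAM inhibition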
Arbovirus inh: blocks arbovirus infection; inhibition, % at 10 µM; arbovirus infection cell-based antiviral screen; 200,000 tested, 0.37% active; AID 1251; in the data active = inhibition above about 30%
Biofilm kill mix: mixtures killing C. albicans biofilm | C. albicans biofilm persisters + clotrimazole, fluorescence viability; primary screen in compound mixtures of four per well | inhibition, % at 7.6 µM | 120,000 tested, 0.02% active;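 active = inhibition above 30.3% in the primary screen of four-compound pools, then above 30% when the compound was retested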;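 also: compounds exposed to preformed 24 h biofilms for 48 h; 0% = untreated biofilm control and 100% = clotrimazole plus chlorhexidine kill blank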
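Test system: C. albicans CAF4-2 wild-type biofilms; buffer or medium: RPMI/MOPS medium, pH 7.0; schedule: 24 h biofilm formation, then 48 h compound exposure, 37 °C; detection: Alamar Blue fluorescence; measure: percent inhibition of biofilm viability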
WT yeast gro inh: growth inhibition of WT yeast, mitochondrial fusion screen | AID 1362 | mitochondrial fusion phenotypic screen, WT strain | inhibition, % at 10 µM | 190,000 tested, 2.1% active; in the data active = inhibition above about 58%; tested in S. cerevisiae
NCF1 inh: inhibitors of human p47phox binding | P14598 | p47phox/p22phox peptide binding, fluorescence polarization, 2 h | inhibition, % at 24.7 µM | 220,000 tested, 0.53% active | AID 1274;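 active = inhibition above about 30%, limit read from the data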;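 also: 0% = p47phox with labelled peptide and 100% = labelled peptide alone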
The depositor's hits bear a star; / = no result given; ! = repeats disagree. In the library only some 4.6% were active in any assay of this set; here they are far more common.

SMILES | Hck Nef HTS | RAM network inh | Arbovirus inh | Biofilm kill mix | WT yeast gro inh | NCF1 inh
O=C(CCc1ccccc1)NNC(=O)c1ccccc1Br | 3.2 | 1.6 | 4.6 | 13.4 | 3.5 | -8.9
COc1ccc(OC)c(NC(=O)CC2SC(=Nc3ccc(F)cc3)N(CCC3=CCCCC3)C2=O)c1 (stereo not given) | -0.7 | 5.5 | 5.4 | 12.4 | 28.8 | -30.3
Cc1ccc([N+](=O)[O-])cc1-c1ccc(/C=C(\C#N)c2[nH]nc(N)c2C#N)o1 | 41.1 | 6.6 | -10.8 | 12.7 | -48.3 | 37.6*
O=C(OCc1cc(Cl)ccc1OC(F)F)c1cncc(Br)c1 | 32.7 | 1.7 | 9.0 | 8.6 | 59.5* | -3.7
CCc1ccc(OCc2n[nH]c(=S)n2Cc2ccccc2)cc1 | 25.4 | 1.2 | 3.5 | 20.4 | 65.0* | -11.2
COc1cc(/C=N/OCC(=O)Nc2ccc(OC(F)F)cc2)ccc1OCc1ccccc1 | -0.5 | 8.4* | -3.6 | 13.5 | 31.1 | -68.9
Brc1ccc(-c2ccc(/C=N/Nc3nc(N4CCOCC4)nc(N4CCOCC4)n3)o2)cc1 | 21.8 | 1.2 | 1.3 | 11.1 | 12.0 | 0.4
CCc1ccc(OCc2nnc(SCC(=O)N3CCN(c4ccccc4)CC3)o2)cc1 | 5.7 | 8.4* | -2.6 | 18.2 | -4.2 | -16.1
O=C(CSc1ncn(-c2ccccc2)n1)Nc1nc2ccccc2s1 | -0.5 | 3.1 | 40.0* | / | 49.1 | -20.9
Cn1c(-c2sccc2OCc2ccc(Cl)cc2Cl)n[nH]c1=S | 2.8 | 6.4 | -1.9 | 20.7 | 64.0* | -2.4
O=C(NCc1ccc(F)cc1)c1nc(-c2cccs2)no1 | 9.9 | 8.5* | -16.8 | 13.3 | 29.3 | -20.9
O=C(Cc1ccc(Br)cc1)N1CCN(c2ccccc2O)CC1 | -1.1 | 1.6 | 16.8 | / | 5.7 | -13.0
CCOc1cc(/C=N/N=C(N)N)ccc1OCc1ccc(Cl)cc1 | 7.5 | 9.8* | -38.8 | 11.7 | 52.3 | 76.6*
COc1cccc(/C=N/N2C(=O)CSC2=S)c1O | -19.9 | 1.4 | -11.7 | 8.6 | 3.4 | -38.5
CCCCCc1cc(=O)oc2c(C(CCN3CCCC(C)C3)c3ccc4c(c3)OCO4)c(OC)cc(OC)c12 (stereo not given) | 21.6 | / | / | 5.7 | / | 32.9*
O=C(OCn1ncc(Br)c(Br)c1=O)c1ccccc1Cl | -0.6 | 2.0 | -44.6 | / | 80.3 | -11.2
Clc1cccc(Nc2ncnc3ccc(Br)cc23)c1 | 3.8 | 3.9 | -5.5 | / | 72.8* | -23.8
CC1(C)CC(=O)C(N=Nc2cc(S(=O)(=O)N3CCOCC3)ccc2Cl)=C(O)C1 | 9.3 | / | / | 19.9 | / | 15.8
Cc1cc(S(=O)(=O)N2CCCOC2CNC(=O)C(=O)NCc2ccco2)ccc1F (stereo not given) | 19.9 | 1.1 | 1.1 | 10.6 | -2.7 | -3.7
CC(=O)c1ccc(NC(=O)Nc2ccc3c(c2)N(C)C(=O)CS3)cc1 | 0.4 | 1.6 | 12.9 | / | -4.1 | -16.8
CC(=O)c1cc2c(cc1NC(=O)c1c(-c3ccccc3)noc1C)OCO2 | 1.4 | 2.9 | -9.0 | / | -1.4 | -13.4
CCOC(=O)c1cnc(-n2nc(C)cc2C)nc1N(CC)CC | -4.5 | -0.3 | -24.2 | / | 70.0* | 0.1
COc1ccc(C(=O)CSc2ccccc2C(=O)O)cc1 | -42.3 | 0.8 | -8.0 | 14.3 | -4.3 | -3.7
Cc1ccc(NC(=O)c2ccc3c(c2)OCCO3)cc1S(=O)(=O)Nc1cccc(Cl)c1 | 0.5 | 6.0 | -26.7 | 21.5 | 46.8 | -34.5
Cc1onc(-c2ccccc2Cl)c1C(=O)Nc1nnc(-c2ccc(Cl)cc2Cl)s1 | 2.6 | 5.5 | -14.2 | / | 63.1* | -17.3
SMILES | Hck Nef HTS | RAM network inh | Arbovirus inh | Biofilm kill mix | WT yeast gro inh | NCF1 inh
Cc1cccc(-c2nc(CSc3nc4c(c(=O)[nH]3)CCC4)c(C)o2)c1 | -4.0 | 5.8 | -25.9 | 16.0 | 4.2 | 1.2
Clc1ccc(SCCOCCN2CCc3ccccc3C2)cc1 | 10.7 | 0.7 | 2.8 | 8.8 | 60.6* | -2.3
CC(C)(C)NS(=O)(=O)c1ccc(CCC(=O)N2CCCC2)cc1 | 14.8 | 0.8 | 22.6 | 12.3 | 9.9 | 0.9
NC(=O)c1ncc(C(F)(F)F)cc1Oc1ccc(C(F)(F)F)cc1 | -1.1 | 2.0 | -11.1 | / | 8.6 | -2.6
COc1cccc(C(=O)NC2CC3CCCC(C2)N3CC(=O)Nc2ccccc2)c1 (stereo not given) | 6.8 | 1.4 | 23.5 | / | 11.9 | 58.2*
Cc1cc(C)c(C#N)c(SCc2nnc(-c3ccccc3[N+](=O)[O-])o2)n1 | 21.3 | 11.3* | -27.8 | 3.5 | 19.3 | -2.2
CCCCOc1ccc(C(O)C(CN2CCCCC2)c2ccccc2)cc1 (stereo not given) | 21.3 | 0.1 | 36.9* | 11.5 | 10.6 | -16.7
CCOC(=O)c1ccc(N2N=C(C)/C(=C/C=C/c3ccco3)C2=O)cc1 | 8.0 | 3.0 | -6.3 | -1.1 | 1.8 | 16.7
CCNc1nc(NC(C)C)nc(SCCOC(=O)c2ccccc2)n1 | 5.6 | 1.2 | 2.6 | 11.8 | 28.6 | -6.8
Cc1ccc(S(=O)(=O)N(CC(=O)N2CCC(C)CC2)Cc2ccccc2F)cc1 | 6.8 | 3.3 | -11.9 | / | 21.5 | -8.9
COc1ccc(S(=O)(=O)N2CCC(C(=O)NCCc3ccc4c(c3)OCO4)CC2)cc1 | 2.3 | -0.3 | -2.9 | / | -7.1 | 42.0*
O=[N+]([O-])c1ccccc1/C=C/C=N/n1c(-c2ccccc2)n[nH]c1=S | -5.8 | 1.8 | 10.5 | 10.4 | 61.1* | 6.7
COc1ccc(OCC(O)CN2C(=O)NC(C)(C)C2=O)cc1 (stereo not given) | 1.8 | 2.8 | -2.4 | / | 4.0 | 5.7
CC1CC(C)CN(c2nc(NCc3ccco3)nc(N)c2[N+](=O)[O-])C1 (stereo not given) | 3.4 | -0.6 | 32.9* | 11.2 | 25.4 | -15.3
Cc1ccccc1Cn1c(-c2cncs2)nc2ccccc21 | 1.3 | -0.1 | -7.8 | / | 39.3 | -2.1
COc1ccc(C(=O)CSc2nnc(C(CO)NC(=O)c3ccc(OC)cc3)n2C)cc1 (stereo not given) | 3.4 | 10.7* | 1.2 | / | 2.0 | -2.6
COc1ccc(/C=C/C(=O)c2cc(Br)ccc2OC(=O)c2ccco2)cc1OC | -26.3 | 5.2 | -30.8 | 9.8 | 65.0* | -20.7
COCCN1Cc2cccc(C(=O)N3CCN(c4cc(C)ccc4C)CC3)c2C1=O | -0.1 | 0.5 | 3.2 | / | -1.6 | -1.8
CCOc1ccc(NCC(=O)c2ccc(C)cc2)cc1 | 10.2 | 0.2 | -9.5 | 10.4 | -0.8 | -1.7
C=CCNC(=O)c1onc(CSc2ccc(C(C)C)cc2)c1C(=O)O | 0.5 | -2.1 | 35.5* | / | 8.7 | 0.4
COc1cc([N+](=O)[O-])ccc1NC(=O)CC1SC(=Nc2ccc(F)cc2)N(CCC2=CCCCC2)C1=O (stereo not given) | 1.8 | 3.9 | 47.5* | 13.2 | 0.6 | -51.8

Source: PubChem (several laboratories)
